Values after ≈ are worked out from the molar mass of the structure shown. Active and inactive are the calls of the source. No cut-off for these calls is given here.
Columns and labels:
[1] = molecular target: T1, Sphingosine 1-phosphate receptor 2 (Homo sapiens, UniProt O95136); assay: Antagonist activity at recombinant human S1P2 receptor expressed in CHO cells assessed as EC80 S1P-induced activation incubated for 4 hrs in presence of [35S]GTPgammaS by Topcount reader; type: functional, cell-based
T1 sequence (O95136 whole entry): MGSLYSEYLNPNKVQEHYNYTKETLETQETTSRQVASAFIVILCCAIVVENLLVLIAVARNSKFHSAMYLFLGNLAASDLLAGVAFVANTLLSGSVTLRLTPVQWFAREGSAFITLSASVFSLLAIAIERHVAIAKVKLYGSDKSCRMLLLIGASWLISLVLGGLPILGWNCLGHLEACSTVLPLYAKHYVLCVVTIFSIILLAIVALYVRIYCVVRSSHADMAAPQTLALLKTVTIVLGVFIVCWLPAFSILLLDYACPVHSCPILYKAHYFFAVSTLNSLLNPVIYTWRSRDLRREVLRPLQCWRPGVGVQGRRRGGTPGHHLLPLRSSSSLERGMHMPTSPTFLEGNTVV
How it was run: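 Membranes from stable lines overexpressing recombinant human S1P2, preincubated with PVT-WGA SPA beads, mixed with compound serial dilutions, [35S]GTPγS and S1P at EC80. Incubated 4 h at room temperature, centrifuged, scintillation counted. Antagonist mode; IC50 as geometric mean of ≥2 runs.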

[2] = molecular target: T1, Sphingosine 1-phosphate receptor 2; assay: Displacement of radio labeled-SIP from human recombinant S1P2 receptor expressed in CHO cell membranes […] by radioligand based competition binding assay; design: species or system Membrane
[3] = molecular target: T1, Sphingosine 1-phosphate receptor 2; assay: Agonist activity at human S1P2 receptor expressed in CHO cells assessed as calcium flux measured for 3 mins by fluorescence assay; type: functional, cell-based; conditions: read-out: IC50 (the source's name)
How it was run: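 CHO cells stably overexpressing human S1P2, seeded overnight at 37 °C/5% CO2, washed and starved 1 h in F-12 with 0.1% fatty-acid-free BSA, loaded with Fluo 8 dye with 5 mM probenecid. Compound added, fluorescence read 3 min; max/baseline ratio normalized to vehicle and S1P EC100. 10-point 1/3 dilutions from 23.3 μM final; EC50 derived; geometric mean of ≥2 runs.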

[4] = molecular target: T1, Sphingosine 1-phosphate receptor 2; assay: Antagonist activity at human S1P2 receptor expressed in CHO cells assessed as EC80 S1P-induced calcium flux measured for 3 mins by fluorescence assay; type: functional, cell-based
How it was run: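 Same dye-loaded, starved human S1P2-CHO cells; after agonist readout, 15 min at 37 °C, then stimulated with S1P at EC80, fluorescence read 3 min. Max/baseline ratio normalized to vehicle and S1P EC80. 10-point 1/3 dilutions from 20 μM final; IC50 derived; geometric mean of ≥2 runs.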

[5] = Clearance in Sprague-Dawley rat at 1 mg/kg, iv measured up to 24 hrs by LC-MS/MS analysis; type: ADME, organism-based; conditions: in vivo
How it was run: (§1)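 Male Sprague-Dawley rats (6–8 weeks), n = 3 per route; iv bolus 1 mg/kg in PEG200/water 60/40; gavage 5 or 10 mg/kg in PEG400/MC 0.5% after ≥12 h fast. Li-heparin plasma sampled to 24 h, LC-MS/MS, noncompartmental analysis. Plasma protein binding: 5 μM compound, 4 h incubation.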

[6] = Half life in beagle dog at 1 mg/kg, iv measured up to 24 hrs by LC-MS/MS analysis; type: ADME, organism-based, Canis lupus familiaris; conditions: in vivo
How it was run: (§2)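 Non-naive male Beagle dogs (n = 3) given 1 mg/kg iv as 10 min infusion; after 3-day washout, oral gavage 5 or 1 mg/kg in PEG400/MC 0.5% or MC 0.5% after ≥12 h fast. Jugular or cephalic blood into lithium heparin to 24 h; plasma analysed. Plasma protein binding: 5 μM compound, 4 h incubation.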

[7] = Half life in CD1 mouse at 1 mg/kg, iv measured up to 24 hrs by LC-MS/MS analysis; type: ADME, organism-based; conditions: in vivo
How it was run: (§3)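 Male CD1 mice, composite design, n = 6 per route; iv 1 mg/kg in PEG200/water 60/40, oral gavage 5 mg/kg in Tween 80/MC 0.5% or PEG400/MC 0.5% after ≥12 h fast. Li-heparin blood sampled to 24 h, plasma by LC-MS/MS; noncompartmental analysis. Plasma protein binding: 5 μM compound, 4 h incubation.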

[8] = Volume of distribution at steady state in CD1 mouse at 1 mg/kg, iv measured up to 24 hrs by LC-MS/MS analysis; type: ADME, organism-based; conditions: in vivo, read-out: Vdss; how it was run: as §3
[9] = molecular target: T1, Sphingosine 1-phosphate receptor 2; assay: Antagonist activity at recombinant human S1P2 receptor in HFL1 cells assessed as inhibition of EC80 S1P-induced IL8 release measured as unbound concentration incubated for 16 to 24 hrs in presence of 2% HSA by ELISA; type: functional, cell-based; conditions: filed as antagonist, time 16-24 hrs
How it was run: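 IL8 IC50 from the 2% HSA condition converted to free IC50 = IC50 × fu,medium, where fu,medium is estimated from human plasma protein binding fraction unbound and the serum percentage used in the assay.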

[10] = Volume of distribution at steady state in Sprague-Dawley rat at 1 mg/kg, iv measured up to 24 hrs by LC-MS/MS analysis; type: ADME, organism-based; conditions: in vivo, read-out: Vdss; how it was run: as §1
[11] = Plasma protein binding CD1 mouse plasma at 5 uM incubated for 4 hrs; type: ADME, cell-free; conditions: read-out: PPB (converted); how it was run: as §3
[12] = Clearance in CD1 mouse at 1 mg/kg, iv measured up to 24 hrs by LC-MS/MS analysis; type: ADME, organism-based; conditions: in vivo; how it was run: as §3
[13] = Oral bioavailability in beagle dog at 1 mg/kg measured up to 24 hrs by LC-MS/MS analysis; type: ADME, organism-based, Canis lupus familiaris; conditions: in vivo; how it was run: as §2
[14] = Plasma protein binding beagle dog plasma at 5 uM incubated for 4 hrs; type: ADME, cell-free, Canis lupus familiaris; conditions: read-out: PPB (converted); how it was run: as §2
[15] = Intrinsic clearance unbound in mouse liver microsomes at 1 uM […] by LC-MS/MS analysis; type: ADME, Microsome
[16] = Half life in Sprague-Dawley rat at 1 mg/kg, iv measured up to 24 hrs by LC-MS/MS analysis; type: ADME, organism-based; conditions: in vivo; how it was run: as §1
[17] = Plasma protein binding Sprague-Dawley rat plasma at 5 uM incubated for 4 hrs; type: ADME, cell-free; conditions: read-out: PPB (converted); how it was run: as §1
[18] = Thermodynamic solubility in FaSSIF; type: physicochemical; conditions: read-out: Therm_solubility
Mus musculus [19] = assay: Antifibrotic activity against intranasal bleomycin-induced C57BL/6 mouse lung fibrosis model assessed as reduction in Ashcroft score at 3 to 30 mg/kg, po twice daily for 14 days; type: functional, organism-based; conditions: dose 3-30 mg/kg, time 14.0 day
How it was run: (§4)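 Male C57BL/6 mice (7–8 weeks on arrival, one week acclimation) given bleomycin intranasally; prophylactic oral dosing twice daily for 14 days. Lungs scored histologically by Matsuse-modified Ashcroft score; 14–15 mice per group; Mann–Whitney vs bleomycin/vehicle.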

[20] = Volume of distribution at steady state in beagle dog at 1 mg/kg, iv measured up to 24 hrs by LC-MS/MS analysis; type: ADME, organism-based, Canis lupus familiaris; conditions: in vivo, read-out: Vdss; how it was run: as §2
[21] = molecular target: T1, Sphingosine 1-phosphate receptor 2; assay: Antagonist activity at recombinant human S1P2 receptor in HFL1 cells assessed as inhibition of EC80 S1P-induced IL8 release incubated for 16 to 24 hrs in absence of HSA by ELISA; type: functional, cell-based
How it was run: (§5)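 HFL-1 lung fibroblasts seeded in 96- or 384-well plates, then medium replaced by starvation medium with 1% heat-inactivated FBS, ±1.95% HSA (2% HSA condition), 16–24 h. 10-point 1/3 dilutions, 30 μM top final, 1 h, then S1P at EC80 (without HSA: 1 μM 96-well or 0.5 μM 384-well; with HSA: 5 or 2 μM).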

[22] = Oral bioavailability in Sprague-Dawley rat at 10 mg/kg measured up to 24 hrs by LC-MS/MS analysis; type: ADME, organism-based; conditions: in vivo; how it was run: as §1
[23] = Thermodynamic solubility in FaSSGF at pH 1.6; type: physicochemical; conditions: read-out: Therm_solubility
[24] = Oral bioavailability in CD1 mouse at 5 mg/kg measured up to 24 hrs by LC-MS/MS analysis; type: ADME, organism-based; conditions: in vivo; how it was run: as §3
[25] = Clearance in beagle dog at 1 mg/kg, iv measured up to 24 hrs by LC-MS/MS analysis; type: ADME, organism-based, Canis lupus familiaris; conditions: in vivo; how it was run: as §2
[26] = Intrinsic clearance unbound in human liver microsomes at 1 uM […] by LC-MS/MS analysis; type: ADME, Microsome
[27] = molecular target: T1, Sphingosine 1-phosphate receptor 2; assay: Antagonist activity at recombinant human S1P2 receptor in HFL1 cells assessed as inhibition of EC80 S1P-induced IL8 release incubated for 16 to 24 hrs in presence of 2% HSA by ELISA; type: functional, cell-based; how it was run: as §5
Mus musculus [28] = assay: Antifibrotic activity against intranasal bleomycin-induced C57BL/6 mouse lung fibrosis model assessed as reduction in Ashcroft score at 50 mg/kg, po twice daily for 14 days; type: functional, organism-based; conditions: time 14.0 day; how it was run: as §4
CYP2C19 = CYP2C19 (Homo sapiens, UniProt P33261); assay: Inhibition of recombinant CYP2C19 (unknown origin) at 10 uM; type: ADME
Chain of CYP2C19 (P33261 whole entry): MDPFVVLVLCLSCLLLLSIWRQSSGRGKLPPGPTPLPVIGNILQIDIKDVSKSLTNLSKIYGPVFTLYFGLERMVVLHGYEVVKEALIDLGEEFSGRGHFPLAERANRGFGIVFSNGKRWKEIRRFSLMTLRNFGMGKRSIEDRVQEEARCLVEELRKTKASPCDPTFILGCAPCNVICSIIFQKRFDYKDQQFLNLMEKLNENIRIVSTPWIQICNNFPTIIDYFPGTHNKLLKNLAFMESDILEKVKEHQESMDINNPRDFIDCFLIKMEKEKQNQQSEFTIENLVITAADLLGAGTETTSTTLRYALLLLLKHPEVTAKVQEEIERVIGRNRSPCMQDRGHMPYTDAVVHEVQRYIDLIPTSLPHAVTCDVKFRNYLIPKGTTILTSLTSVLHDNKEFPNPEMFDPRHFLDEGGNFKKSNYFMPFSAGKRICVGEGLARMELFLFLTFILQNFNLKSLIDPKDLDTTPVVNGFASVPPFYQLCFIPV

CYP2C9 = CYP2C9 (Homo sapiens, UniProt P11712); assay: Inhibition of recombinant CYP2C9 (unknown origin) at 10 uM; type: ADME
Chain of CYP2C9 (P11712 whole entry): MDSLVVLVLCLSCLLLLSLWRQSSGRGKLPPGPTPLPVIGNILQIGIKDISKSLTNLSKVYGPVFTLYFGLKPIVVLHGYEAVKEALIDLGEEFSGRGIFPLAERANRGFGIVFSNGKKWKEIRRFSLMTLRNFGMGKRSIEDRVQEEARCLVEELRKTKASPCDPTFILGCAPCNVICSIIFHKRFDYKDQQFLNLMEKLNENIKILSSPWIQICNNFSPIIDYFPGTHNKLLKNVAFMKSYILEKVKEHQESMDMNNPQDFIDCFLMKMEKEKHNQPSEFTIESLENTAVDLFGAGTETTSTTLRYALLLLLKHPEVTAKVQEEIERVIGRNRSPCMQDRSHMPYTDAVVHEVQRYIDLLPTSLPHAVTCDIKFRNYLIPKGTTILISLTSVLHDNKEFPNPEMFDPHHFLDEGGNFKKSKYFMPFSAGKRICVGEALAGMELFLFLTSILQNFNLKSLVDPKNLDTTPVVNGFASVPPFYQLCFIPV

CYP3A4 = CYP3A4 (Homo sapiens, UniProt P08684); assay: Inhibition of recombinant CYP3A4 (unknown origin) at 10 uM; type: ADME
Chain of CYP3A4 (P08684 whole entry): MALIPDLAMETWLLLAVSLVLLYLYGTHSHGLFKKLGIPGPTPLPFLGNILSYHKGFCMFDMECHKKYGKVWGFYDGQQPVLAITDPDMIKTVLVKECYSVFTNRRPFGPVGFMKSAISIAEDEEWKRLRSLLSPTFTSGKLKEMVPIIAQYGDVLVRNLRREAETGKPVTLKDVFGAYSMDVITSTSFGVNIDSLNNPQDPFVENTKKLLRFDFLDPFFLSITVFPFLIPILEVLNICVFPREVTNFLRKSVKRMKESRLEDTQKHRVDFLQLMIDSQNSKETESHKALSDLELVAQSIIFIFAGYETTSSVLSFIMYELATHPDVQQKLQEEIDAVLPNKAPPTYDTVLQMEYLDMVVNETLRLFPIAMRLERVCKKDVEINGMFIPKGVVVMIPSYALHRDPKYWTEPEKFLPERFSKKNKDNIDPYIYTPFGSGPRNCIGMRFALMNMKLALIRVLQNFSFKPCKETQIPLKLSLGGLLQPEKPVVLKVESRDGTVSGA

| Structure (SMILES) | IC50 [1] | IC50 [4] | fIC50 [9] | CL free [15] | IC50 [21] | CL free [26] | IC50 [27] | further results |
| --- | --- | --- | --- | --- | --- | --- | --- | --- |
| CCOc1nc(Cl)cc(NC(=O)NCc2cc(C)c(-c3cn(C)nc3C(F)(F)F)nn2)c1C | 15000 nM | 8800 nM | 0.16 nM | < 533 mL/min/kg | 15 nM | < 127 mL/min/kg | 32 nM |  |
| Cc1cc(CNC(=O)Nc2cc(OCCO)nc(C(F)(F)F)c2)nnc1-c1cn(C)nc1C(F)(F)F | 704000 nM | 348000 nM | 87 nM | 102 mL/min/kg | 704 nM | < 23.3 mL/min/kg | 810 nM |  |
| Cc1ccc(=O)n(-c2ccccc2)c1 |  |  |  |  |  |  |  | Activity (Mus musculus [28]): Active |
| CCOc1cc(NC(=O)NCc2cc(C)c(-c3cn(C)nc3C(F)(F)F)cn2)cc(Cl)n1 | 22000 nM | 11 nM |  | 450 mL/min/kg | 22 nM | 150 mL/min/kg |  | inhibition at 10 µM (CYP2C19): 100%; inhibition at 10 µM (CYP2C9): 83%; inhibition at 10 µM (CYP3A4): 83% |
| CCOc1cc(NC(=O)NCc2cc(C)c(-c3cn(C)nc3C(F)(F)F)nn2)cc(C#N)n1 | 35000 nM | 11000 nM | 3 nM | < 105 mL/min/kg | 35 nM | < 28.3 mL/min/kg | 67 nM |  |

Further compounds by falling IC50 [1], results first:

| IC50 [1] | IC50 [4] | fIC50 [9] | CL free [15] | IC50 [21] | CL free [26] | IC50 [27] | Structure (SMILES) | further results |
| --- | --- | --- | --- | --- | --- | --- | --- | --- |
| 169000 nM | 84000 nM | 5.4 nM | 91.7 mL/min/kg | 160 nM |  | 256 nM | Cc1cc(CNC(=O)Nc2cc(C(F)(F)F)nc(OCCO)c2C)nnc1-c1cn(C)nc1C(F)(F)F |  |
| 24000 nM | 7100 nM | 0.19 nM | < 163 mL/min/kg | 24 nM | < 35 mL/min/kg | 17 nM | CCOc1nc(C#N)cc(NC(=O)NCc2cc(C)c(-c3cn(C)nc3C(F)(F)F)nn2)c1C |  |
| 16000 nM | 4500 nM | 1.3 nM | 283 mL/min/kg | 16 nM | 36.7 mL/min/kg | 49 nM | CCOc1nc(C)cc(NC(=O)NCc2cc(C)c(-c3cn(C)nc3C(F)(F)F)nn2)c1C | clearance [5]: 6.17 mL/min/kg; half-life [6]: 1.6 h; half-life [7]: 0.45 h; Vd [8]: 0.47 L/kg; Vd [10]: 0.54 L/kg; fraction unbound at 4 h, 5 µM [11]: 0.014; clearance [12]: 12.2 mL/min/kg; bioavailability [13]: 39%; fraction unbound at 4 h, 5 µM [14]: 0.022; half-life [16]: 1 h; fraction unbound at 4 h, 5 µM [17]: 0.004; solubility thermodynamic [18]: 15 µg/mL (≈ 32.4 µM); Activity (Mus musculus [19]): Active; Vd [20]: 1.5 L/kg; bioavailability [22]: 84%; solubility thermodynamic [23]: 505 µg/mL (≈ 1090 µM); bioavailability [24]: 29%; clearance [25]: 11 mL/min/kg |
| 2100 nM | 760 nM |  |  |  |  |  | CCOC(=O)c1cc(C)cc(NNC(=O)Nc2cc(Cl)nc(Cl)c2)n1 | IC50 [2]: 300 nM; EC50 [3]: > 23000 nM |
